High-throughput results as filed in PubChem.
An excerpt weighted towards active compounds, which were near 9.6% of everything screened.
L major viab = inhibitors of Leishmania major promastigote growth | Leishmania major promastigotes, resazurin fluorescence viability | inhibition, % at 10 µM | actives 9% (n = 200,000) | AID 1063; in the data active means inhibition above about 50%;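 further: promastigotes grown with compound for 44 hours at 28 °C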
HCT116 PTEN-null = PTEN-deleted cell growth suppression; viability, % at 10 µM; actives 1.2% (n = 140,000); HCT116 PTEN-null viability, CellTiter-Glo, 60 h; hits give low values;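 active means viability at or below a set limit, 4 SD under the median of all tested compounds, cut at about 3.7% in these data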;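 further: PTEN knockout HCT116 line with beta catenin targeted HCT116 as companion control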
TNAP act hi DEA = activators of human TNAP at high phosphate acceptor concentration. P05186. purified TNAP, CDP-star luminescence, 1 M DEA, 30 min; hits give high values; 0 = EDTA background, 1 = DMSO-only activity. activation factor at 20 µM. 200,000 tested, under 10 active. AID 1136;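 active means activation factor at least 2 at 20 µM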
Target sequence (P05186 whole entry, looked up): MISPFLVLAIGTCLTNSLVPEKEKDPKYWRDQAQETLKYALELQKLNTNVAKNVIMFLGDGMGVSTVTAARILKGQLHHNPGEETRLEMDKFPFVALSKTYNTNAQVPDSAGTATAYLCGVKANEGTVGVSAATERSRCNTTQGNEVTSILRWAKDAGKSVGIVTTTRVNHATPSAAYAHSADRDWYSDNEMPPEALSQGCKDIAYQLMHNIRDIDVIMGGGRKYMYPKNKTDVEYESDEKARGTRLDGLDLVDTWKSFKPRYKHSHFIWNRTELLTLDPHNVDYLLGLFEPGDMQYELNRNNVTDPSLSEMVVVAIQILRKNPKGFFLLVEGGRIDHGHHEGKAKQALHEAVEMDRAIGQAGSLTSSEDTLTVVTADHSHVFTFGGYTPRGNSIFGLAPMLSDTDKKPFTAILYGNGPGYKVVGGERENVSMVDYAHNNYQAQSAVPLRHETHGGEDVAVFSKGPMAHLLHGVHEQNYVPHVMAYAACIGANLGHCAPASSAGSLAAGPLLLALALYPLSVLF
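Control set: EDTA negative control, DMSO positive control / Assay system: human TNAP / Quantity: TNAP 1/800 final / Evaluation: TNAP activation factor scaled between EDTA and DMSO control wells / Measured by: luminescent substrate turnover signal / Compound dosing: one dose, 20 µM / Times: 30 min enzyme reaction at room temperature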
TNAP inh hiacc = blocks human TNAP under high phosphate acceptor concentration; P05186; purified TNAP, CDP-star luminescence, 1 M DEA; inhibition, % at 20 µM; actives 0.03% (n = 200,000); AID 1135;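 active means over 50% inhibition of tissue-nonspecific alkaline phosphatase at 20 µM in the single-dose screen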
TNAP inh no acc = blocks human TNAP activity with no phosphate acceptor present. AID 1012. actives 0.26% (n = 200,000). inhibition, % at 20 µM. purified TNAP, CDP-star luminescence, 30 min;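 active means tissue-nonspecific alkaline phosphatase inhibition above about 50% at 20 µM in the single-dose screen, limit read from the data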
HCT116 bCat-KO = beta-catenin-lacking colon tumor cell growth suppression; HCT116 beta-catenin knockout viability, CellTiter-Glo, 60 h; hits give low values; viability, % at 10 µM; actives 1.5% (n = 140,000); AID 818;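 active means viability at or under a set limit, the compound median less 4 SD, cut at about 6% in these data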
Large screens that a line does not name were inactive.

COC(=O)/C(=C\c1ccc(O)cc1)c1nc2ccccc2[nH]1	none (no result: HCT116 PTEN-null, HCT116 bCat-KO)
CCCC(=O)c1cc(F)c(N2CCN(S(=O)(=O)c3ccccc3)CC2)cc1C	none
CC1(CC(=O)N/N=C/c2cc3c(cc2Br)OCO3)OCCO1	none (no result: HCT116 PTEN-null, HCT116 bCat-KO)
CCOC(=O)c1cnc2ccc(C)cc2c1Nc1ccc(N2CCOCC2)cc1	L major viab 52.5
OCC1(CCOc2ccccc2)CCN(CCCn2cccn2)CC1	L major viab 81 (no result: HCT116 PTEN-null, HCT116 bCat-KO)
O=C(Nc1ccc2c(c1)OCO2)N1CCN(C/C=C/c2ccccc2)CC1	L major viab 74
Clc1cc(Sc2ccc(Br)cc2)nnc1-c1ccccc1	none
O=C(Nc1cccc(C(F)(F)F)c1)c1cc2c(=O)c3ccccc3oc2nc1C(F)(F)F	L major viab 62
O=C(Nc1cc(C(F)(F)F)ccc1N1CCOCC1)c1ccc(Cl)nc1	L major viab 100
CCCCc1nc(SCC(=O)Nc2cc(C)on2)n[nH]1	TNAP inh no acc 57
CC(C)(C)c1ccc(C(=O)NC(=S)Nc2nc3c(s2)CCCC3)cc1	L major viab 67.4
CCOc1ccccc1CNC(=O)c1cc2oc3ccccc3c2n1CC	L major viab 97
O=C(C1CCN(S(=O)(=O)c2ccccc2[N+](=O)[O-])CC1)N1CCOCC1	none (no result: HCT116 PTEN-null, HCT116 bCat-KO)
CN(Cc1ccccc1)S(=O)(=O)c1ccc2[nH]cc(C(=O)NCC3CCCO3)c(=O)c2c1 (stereo unspecified)	L major viab 99
CC(=O)c1nn(-c2ccccc2)cc1C(=O)c1cccc(Br)c1	none
CCOC(=O)C1(Cc2cccc(OC)c2)CCN(Cc2ccccc2)CC1	none (no result: HCT116 PTEN-null, HCT116 bCat-KO)
O=C(COc1ccc2ccc(=O)oc2c1)N1CCN(c2ccccc2)CC1	L major viab 69 (no result: HCT116 PTEN-null, HCT116 bCat-KO)
C/C(=N\NC(=O)c1ccn(C)n1)c1cccc(NC(=O)c2ccncc2)c1	none
CC(NC(=O)CSc1nc2ccc(N)cc2s1)c1ccccc1 (stereo unspecified)	none (no result: HCT116 PTEN-null, HCT116 bCat-KO)
COc1ccc(CN2CCN(C(=O)c3ccco3)CC2)cc1OCc1ccccc1	L major viab 87
c1ccc(Cc2ccc(OCCCNC3CCCC3)cc2)cc1	L major viab 100 (no result: HCT116 PTEN-null, HCT116 bCat-KO)
CN(/N=C/c1ccc(C(C)(C)C)cc1)C1=NCCN1	L major viab 56 (no result: HCT116 PTEN-null, HCT116 bCat-KO)
O=C(C1CCN(C2CCN(Cc3ccc4c(c3)CCO4)CC2)CC1)N1CCCC1	none (no result: HCT116 PTEN-null, HCT116 bCat-KO)
CCOC(=O)c1cnc(Nc2nc3ccccc3o2)nc1CN1CCN(C)CC1	L major viab 76
CC(=O)c1ccc(NC(=O)COC(=O)c2c3c(nc4ccccc24)/C(=C\c2cccs2)CCC3)cc1	L major viab 97
C=CCN(C(=O)Nc1ccc(Cl)cc1)C1CC(=O)N(c2ccc(OC)cc2)C1=O (stereo unspecified)	none
Cc1cc(NC(=O)CSc2nc3cc(C(=O)NCCCOC(C)C)ccc3c(=O)n2Cc2ccco2)no1	none (no result: HCT116 PTEN-null, HCT116 bCat-KO)
CCOC(=O)c1sc2nccc(OC)c2c1N=CNOC	none (no result: HCT116 PTEN-null, HCT116 bCat-KO)
CC1=CC=CN2C1=NC(=O)CC2(C)C(=O)N(CC(=O)NC1CCCC1)c1cc(C)cc(C)c1 (stereo unspecified)	none (no result: HCT116 PTEN-null, HCT116 bCat-KO)
COc1ccc(-n2cccc2C=O)cc1	none
O=C(NC12CC3CC(CC(C3)C1)C2)N1CCN(C2CCCCC2)CC1	L major viab 85.3 (no result: HCT116 PTEN-null, HCT116 bCat-KO)
COc1ccc(OC)c(C2=C/C(=C/c3ccccn3)C(=O)O2)c1	none (no result: HCT116 PTEN-null, HCT116 bCat-KO)
CC1CCCC(NC(=O)c2cn(C)c3ccc(S(=O)(=O)N4CCCC4)cc3c2=O)C1C (stereo unspecified)	L major viab 63
CCCc1[nH]nc2c1C(C1CCCCC1)C(C#N)=C(N)O2 (stereo unspecified)	L major viab 92.6
CC(C)NC(=S)N/N=C/c1ccc2c(c1)OCCO2	none
CCCCN(C(=O)/C=C/c1ccco1)c1c(N)n(Cc2ccccc2)c(=O)[nH]c1=O	none (no result: HCT116 PTEN-null, HCT116 bCat-KO)
CC(C)=CCCC(C)CN1CCC(N2CCC(C(=O)N3CCCC3)CC2)CC1 (stereo unspecified)	L major viab 73 (no result: HCT116 PTEN-null, HCT116 bCat-KO)
CCN(CC)C(=O)C1CCCN(Cc2nc(-c3cccs3)no2)C1 (stereo unspecified)	none (no result: HCT116 PTEN-null, HCT116 bCat-KO)
CC(C)(C)NC(=O)CSc1nc(N)c(-c2ccccc2)c(=O)[nH]1	none (no result: HCT116 PTEN-null, HCT116 bCat-KO)
O=c1[nH]c(NCCO)nc2c1C1(CCCCC1)Cc1ccccc1-2	none
N=c1n(CCN2CCCCC2)c2ccccc2n1CC(O)COc1ccccc1 (stereo unspecified)	L major viab 101
CCOC(=O)C1(CCCc2ccccc2)CCN(Cc2cnc(C)s2)CC1	L major viab 77 (no result: HCT116 PTEN-null, HCT116 bCat-KO)
CCn1c(SCC(=O)NNC(=O)c2ccc(C)cc2)nnc1-c1ccco1	none (no result: HCT116 PTEN-null, HCT116 bCat-KO)
O=C(/C=C/c1cccc([N+](=O)[O-])c1)NC(=S)Nc1ccccc1C(=O)O	none (no result: HCT116 PTEN-null, HCT116 bCat-KO)
CCOC(=O)C1=C(O)/C(=C\c2cc(C)n(-c3ccc(F)cc3)c2C)N=C1C	none (no result: HCT116 PTEN-null, HCT116 bCat-KO)
CC(/C=N/NC(=O)c1cc(-c2ccccc2)nc2ccccc12)=C\c1ccco1	L major viab 98
Cc1sc2ncnc(NCCCN3CCCC3=O)c2c1C	none (no result: HCT116 PTEN-null, HCT116 bCat-KO)
CNC(=O)C(=O)NCCc1ccc(Cl)cc1	none
CCN(CC)CCNC(=O)c1cc2cc(Br)ccc2s1	L major viab 96 (no result: HCT116 PTEN-null, HCT116 bCat-KO)
COc1ccc(CN2CCC(CO)(CCOc3ccccc3)CC2)cc1C	L major viab 85 (no result: HCT116 PTEN-null, HCT116 bCat-KO)
O=C(Nc1ccc2nc(-c3cccnc3)[nH]c2c1)C12CC3CC(CC(C3)C1)C2	L major viab 77
CCC(C)C(=O)Nc1nc(C)c(-c2csc(Nc3ccccc3OC)n2)s1 (stereo unspecified)	L major viab 99
CCCCC(=O)Nc1ccc(NC(=O)c2cccs2)cn1	L major viab 82.6 (no result: TNAP act hi DEA, TNAP inh hiacc, TNAP inh no acc)
CC(=O)N1CCN(Cc2nc3cc(NC(=O)Nc4ccccc4)ccc3n2C)CC1	none (no result: HCT116 PTEN-null, HCT116 bCat-KO)
COc1cc(CNc2ccc(O)cc2)cc(Br)c1OCc1ccccc1	none (no result: HCT116 PTEN-null, HCT116 bCat-KO)
O=C(NC1=NCCS1)c1cc(-c2cccc(Br)c2)nc2ccccc12	none
O=C(Nc1ccccc1CC[N+](=O)[O-])N1CCN(c2ccccc2)CC1	none (no result: HCT116 PTEN-null, HCT116 bCat-KO)
C=CCn1c(SCC(=O)Nc2ccc(-c3nc4ccc(C)cc4s3)cc2)nnc1-c1ccncc1	L major viab 50
CCOC(=O)Cc1csc(NC(=S)NC(=O)c2cccc([N+](=O)[O-])c2)n1	none
CCOC(=O)c1c(C)n(C)c2ccc(O)c(CN3CCCCC3)c12	none
CCN1CCN(Cc2c(O)ccc3c2O/C(=C\C=C\c2ccccc2OC)C3=O)CC1	L major viab 69
COc1ccccc1C(=O)NC(=Nc1nc2ccccc2o1)NC(=O)c1ccccc1OC	L major viab 100.3, HCT116 PTEN-null 2.1, HCT116 bCat-KO 2.5
CCOC(=O)C/C(N)=N/N(C)c1ncc(C(F)(F)F)cc1Cl	none (no result: HCT116 PTEN-null, HCT116 bCat-KO)
